Data published in ChEMBL document CHEMBL1129597, “2-[2'-(Dimethylamino)ethyl]-1,2-dihydro- 3H-dibenz[de,h]isoquinoline-1,3-diones with substituents at positions 4, 8, 9, 10, and 11. Synthesis, antitumor activity, and quantitative structure-activity relationships” (J Med Chem, 1996).

Key:
L1210 [1] = experiment: Compound was tested for antitumor activity against Murine leukemia cell line (L1210).; assay type: functional, cell-based; settings: Mus musculus
In short: (§1)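 Murine L1210 leukemia cells, sensitive or MDR subline, in culture. Continuous drug exposure during MTT assay. Five concentrations per analogue, six determinations per concentration. The IC50 was derived.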

MCF7 [2] = experiment: Antitumor activity against human mammary carcinoma sensitive […] breast cell line.; assay type: functional, cell-based
WiDr [3] = experiment: Activity against human colon carcinoma sensitive WiDr cell line.; assay type: functional, cell-based
MCF7 [4] = experiment: Compound was tested for antitumor activityHuman mammary carcinoma Doxorubicin resistant […] breast cell line.; assay type: functional, cell-based; settings: Homo sapiens
Rattus norvegicus = species on record: Rattus norvegicus; experiment: Cardiotoxicity measured by the ATP/protein ratio compared with untreated controls using neonatal rat heart myocyte assay.; assay type: functional
In short: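 Neonatal rat heart myocytes exposed to drug for 1 h. The ATP/protein ratio was measured versus untreated control myocytes. IC50 is the concentration reducing this ratio to 50% of control.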

L1210 [5] = experiment: Antitumor activity against sensitive L1210 murine leukemia cell lines.; assay type: functional, cell-based; settings: Mus musculus; in short: as §1
[6] = (§2) The quotient of the IC50 in the myocytes divided by the mean IC50 in the three cell lines; assay type: functional
In short: (§3)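 Calculated index: the myocyte IC50 divided by the mean IC50 across three tumor lines (sensitive L1210, melanoma UACC375, ovarian OVCAR3).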

WiDr [7] = experiment: Activity against human colon carcinoma multi drug resistant (MDR)-WiDr cell line.; assay type: functional, cell-based
UACC-375 = experiment: Antitumor activity against human melanoma UACC375 cell line.; assay type: functional, cell-based
In short: (§4)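 Cultured human tumor cells (melanoma UACC375, ovarian OVCAR3) under continuous drug exposure. Growth was read by sulforhodamine or MTT assay. Five concentrations per analogue, six determinations per concentration. IC50 values were derived from these.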

MCF7 [8] = experiment: Antitumor activity against human mammary carcinoma mitoxantrone-resistant […] breast cell line.; assay type: functional, cell-based
A549 = experiment: Activity against A549 cancer cell line.; assay type: functional, cell-based; settings: Homo sapiens
OVCAR-3 = experiment: Antitumor activity against human ovarian OVCAR-3 cell lines.; assay type: functional, cell-based; in short: as §4
MCF7 [9] = experiment: Antitumor activity against human mammary carcinoma doxorubicin-resistant […] breast cell line.; assay type: functional, cell-based
L1210 [10] = experiment: Compound was tested for antitumor activity against l. Sensitive leukemia cell lines (L1210).; assay type: functional, cell-based; settings: Mus musculus; in short: as §1
L1210 [11] = experiment: Antitumor activity against murine leukemia L1210 cell line.; assay type: functional, cell-based; settings: Mus musculus; in short: as §1
[12] = as §2; assay type: ADME, cell-based; settings: myocytes versus three cell lines; read-out: Toxicity ratio; in short: as §3
WiDr [13] = experiment: Compound was tested for antitumor activity against The compound tested for activity against Human colon carcinoma sensitive WiDr cell line.; assay type: functional, cell-based

| SMILES | IC50 (L1210 [1]) [µM] | IC50 (MCF7 [2]) [nM] | IC50 (WiDr [3]) [nM] | IC50 (MCF7 [4]) [nM] | IC50 (Rattus norvegicus) [nM] | IC50 (L1210 [5]) [µM] | Toxicity ratio [6] | IC50 (WiDr [7]) [nM] | IC50 (UACC-375) [nM] | IC50 (MCF7 [8]) [nM] | IC50 (A549) [nM] | IC50 (OVCAR-3) [nM] | IC50 (MCF7 [9]) [nM] | IC50 (L1210 [10]) [nM] | IC50 (L1210 [11]) [nM] | selectivity ratio [12] | IC50 (WiDr [13]) [nM] |
| --- | --- | --- | --- | --- | --- | --- | --- | --- | --- | --- | --- | --- | --- | --- | --- | --- | --- |
| CN(C)CCN1C(=O)c2c(O)ccc3cc4ccccc4c(c23)C1=O | 14.8 | 1200 | 2220 | 2800 | > 135000 | 6.74 | >20 | 4700 | 7550 | 1500 | 820 | 5500 | – | – | – | – | – |
| CN(C)CCN1C(=O)c2cccc3cc4cc(O)ccc4c(c23)C1=O | – | 13 | 17 | – | 404 | – | 40.4 | 20 | 4 | 17 | 7.1 | 22 | 20 | 5.4 | 6.7 | – | – |
| CN(C)CCN1C(=O)c2cccc3cc4c(Cl)cccc4c(c23)C1=O | – | 60 | 20 | – | 1030 | – | – | 110 | 77 | 19 | 22 | 39 | 80 | – | 18 | 22.8 | – |
| CCOc1ccc2cc3cccc4c3c(c2c1)C(=O)N(CCN(C)C)C4=O | – | 32 | – | – | 11300 | 0.025 | 188 | 120 | 77 | 15 | 61 | 77 | 100 | – | 50 | – | 100 |
